Assay results collected from several papers.
Lines come from different studies, so protocols differ.
Target: Phosphatidylinositol 4-phosphate 3-kinase C2 domain-containing subunit beta (PIK3C2B, Homo sapiens, UniProt O00750)

Compound | test | conditions | remaining binding [%]
N[C@H]1CCN(c2nccc(-c3cnn4ncccc34)n2)C1 | binding | 1 µM | 100
CCN1CCN(Cc2ccc(C(=O)Nc3ccc(C)c(Oc4ccc5c(c4)CC(=O)N5)c3)cc2C(F)(F)F)CC1 | binding, competition with immobilised ligand | 1 µM | 66
c1cnn2ncc(-c3ccnc(N4CCC45COC5)n3)c2c1 | binding | 1 µM | 82
O=C(Nc1c[nH]nc1C(=O)NC1CCNCC1)c1cc(F)cc(F)c1 | binding, competition with immobilised ligand | 1 µM | 100
O=C(c1ccc(Nc2ncc(Cl)c(-c3ccc(Cl)s3)n2)cc1)N1CCC(N2CCCC2)CC1 | binding, competition with immobilised ligand | 1 µM | 98
CN(C)c1nccc(-c2cnn3ncccc23)n1 | binding | 1 µM | 100
CN(c1ccnc(CNc2nc(Nc3ccc4c(c3)CC(=O)N4)ncc2C(F)(F)F)n1)S(C)(=O)=O | cell-free assay, competition with immobilised ligand | 1 µM | 79
COc1ncc2cc3ccccc3nc2c1C#N | cell-free assay, competition with immobilised ligand | 5 µM | 100
O=S(=O)(NC1CCC(c2cc(F)ccc2F)(S(=O)(=O)c2ccc(Cl)cc2)CC1)C(F)(F)F (stereo not drawn) | cell-free assay, competition with immobilised ligand | 1 µM | 100
Cc1cnn2ncc(-c3ccnc(N(C)C)n3)c2c1 | binding | 1 µM | 100
c1cncc(-c2cccc(Nc3nccc(NC4CCCCC4)n3)c2)c1 | binding, competition with immobilised ligand | 10 µM | 81
O=C(c1ccc(Nc2nccc(-c3cc4ccccc4s3)n2)cc1)N1CCC(N2CCCC2)CC1 | binding, competition with immobilised ligand | 1 µM | 99
Nc1cnc(N2CCc3cc(S(=O)(=O)Nc4c(F)cc(Cl)cc4F)cc(N4CCCC4=O)c32)nc1 | cell-free assay, competition with immobilised ligand | 1 µM | 83
CNC(=O)[C@@H]1CC[C@@H](n2c(-c3ccc4cnccc4c3)nc3ccc(C(=O)NCc4cccc(C(N)=O)c4)cc32)C1 | binding, competition with immobilised ligand | 1 µM | 100
O=C(Nc1cnc(Oc2ccc(F)cc2)nc1)N1CCc2ncccc2[C@@H]1c1ccc(F)cc1 | cell-free assay, competition with immobilised ligand | 1 µM | 95
CC1CCCN1c1nccc(-c2cnn3ncccc23)n1 (stereo not drawn) | binding | 1 µM | 100
CC(C)(C)c1ccc(-c2nc(CBr)nn2-c2cccc(O)c2)cc1 | cell-free assay, competition with immobilised ligand | 10 µM | 60
COc1ccnn2ncc(-c3ccnc(N(C)C)n3)c12 | binding | 1 µM | 100
COc1ccc2c(O[C@@H]3C[C@H]4C(=O)N[C@]5(C(=O)O)CC5/C=C\CCCCC[C@H](NC(=O)OC5CCCC5)C(=O)N4C3)cc(-c3csc(NC(=O)C(C)C)n3)nc2c1C (stereo partly drawn) | cell-free assay, competition with immobilised ligand | 1 µM | 82
C=CC(=O)N1CCC(C(=O)NCC(=O)N2CCN(c3nc(-c4cnc(N)nc4C(F)F)nc(N4CCOCC4)n3)CC2)CC1 | binding, competition with immobilised ligand | 1 µM | 21
CC1=C(C#N)C(c2ccc3c(c2)c(NC(=O)c2ccccc2C)nn3C)C(C#N)=C(C)N1 | cell-free assay, competition with immobilised ligand | 1 µM | 76
O=C(NCCCN1CCOCC1)c1ccc(Nc2ncc(Cl)c(-c3ccc(Cl)s3)n2)cc1 | binding, competition with immobilised ligand | 1 µM | 100
CN(CCCC(F)(F)F)c1nccc(-c2cnn3ncccc23)n1 | binding | 1 µM | 100
C[C@H](c1ccnc(Nc2nc3ccc(-c4cc(N(C)C)ncn4)cc3[nH]2)c1)N1CCN(C(=O)CC(F)(F)F)CC1 | cell-free assay, competition with immobilised ligand | 0.1 µM | 97
